How the values were obtained:
Assay type in all cases: cell-based
rat TRPA1 = rat TRPA1 (Rattus norvegicus, UniProt Q6RI86); experiment: Two-electrode voltage clamp of Xenopus oocytes expressing rat TRPA1; conditions: for response to FFA and AITC together, % of that evoked by FFA alone: 30 µM FFA + 3 µM AITC; for current stimulated by FFA and CA together, % of that evoked by FFA: 30 µM FFA + 3 µM CA; for current with FFA at 14°C, % of that evoked by the same concentration at 22°C / increase of FFA-activated current by raising bath Ca2+ to 10 mM / decrease of FFA-activated current amplitude in BAPTA-injected oocytes: 30 µM FFA; for decrease of FFA-activated current amplitude in BAPTA-injected oocytes / EC50: nominally Ca2+-free bath; for decrease of FFA-activated current amplitude in BAPTA-injected oocytes: BAPTA ~2.5 mM
rat TRPA1, sequence (Q6RI86 whole entry): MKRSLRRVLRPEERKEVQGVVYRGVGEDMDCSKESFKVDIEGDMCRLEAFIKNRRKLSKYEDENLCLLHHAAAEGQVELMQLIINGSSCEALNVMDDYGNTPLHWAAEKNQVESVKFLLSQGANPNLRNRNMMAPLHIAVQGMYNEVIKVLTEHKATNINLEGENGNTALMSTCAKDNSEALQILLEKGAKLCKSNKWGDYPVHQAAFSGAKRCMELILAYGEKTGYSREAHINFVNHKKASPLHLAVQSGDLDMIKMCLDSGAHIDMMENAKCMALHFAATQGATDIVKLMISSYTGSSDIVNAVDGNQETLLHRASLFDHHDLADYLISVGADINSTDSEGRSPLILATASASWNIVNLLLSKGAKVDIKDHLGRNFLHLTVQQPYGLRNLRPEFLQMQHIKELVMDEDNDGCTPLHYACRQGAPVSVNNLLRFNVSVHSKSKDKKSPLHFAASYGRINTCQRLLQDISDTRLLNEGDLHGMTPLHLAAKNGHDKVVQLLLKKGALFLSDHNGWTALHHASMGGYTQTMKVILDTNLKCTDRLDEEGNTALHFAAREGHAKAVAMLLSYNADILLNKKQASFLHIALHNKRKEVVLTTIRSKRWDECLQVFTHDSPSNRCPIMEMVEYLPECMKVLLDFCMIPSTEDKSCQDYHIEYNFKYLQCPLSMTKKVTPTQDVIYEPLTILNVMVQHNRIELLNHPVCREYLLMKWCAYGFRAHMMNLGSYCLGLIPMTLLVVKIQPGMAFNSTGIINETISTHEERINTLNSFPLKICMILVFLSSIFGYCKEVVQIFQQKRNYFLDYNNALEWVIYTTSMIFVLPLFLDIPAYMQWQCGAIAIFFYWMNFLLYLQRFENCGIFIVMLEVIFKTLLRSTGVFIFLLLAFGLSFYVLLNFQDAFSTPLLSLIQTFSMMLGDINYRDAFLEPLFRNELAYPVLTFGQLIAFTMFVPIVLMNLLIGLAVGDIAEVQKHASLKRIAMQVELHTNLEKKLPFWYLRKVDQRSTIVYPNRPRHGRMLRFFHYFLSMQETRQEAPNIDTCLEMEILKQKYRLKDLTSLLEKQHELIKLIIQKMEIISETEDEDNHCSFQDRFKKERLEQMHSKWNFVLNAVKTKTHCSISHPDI

murine TRPV1 [1] = target: T1, murine TRPV1 (Mus musculus, UniProt Q704Y3); experiment: Two-electrode voltage clamp of Xenopus oocytes expressing murine TRPV1; conditions: 100 µM FFA with 100 µM 2APB
T1 sequence (Q704Y3 whole entry): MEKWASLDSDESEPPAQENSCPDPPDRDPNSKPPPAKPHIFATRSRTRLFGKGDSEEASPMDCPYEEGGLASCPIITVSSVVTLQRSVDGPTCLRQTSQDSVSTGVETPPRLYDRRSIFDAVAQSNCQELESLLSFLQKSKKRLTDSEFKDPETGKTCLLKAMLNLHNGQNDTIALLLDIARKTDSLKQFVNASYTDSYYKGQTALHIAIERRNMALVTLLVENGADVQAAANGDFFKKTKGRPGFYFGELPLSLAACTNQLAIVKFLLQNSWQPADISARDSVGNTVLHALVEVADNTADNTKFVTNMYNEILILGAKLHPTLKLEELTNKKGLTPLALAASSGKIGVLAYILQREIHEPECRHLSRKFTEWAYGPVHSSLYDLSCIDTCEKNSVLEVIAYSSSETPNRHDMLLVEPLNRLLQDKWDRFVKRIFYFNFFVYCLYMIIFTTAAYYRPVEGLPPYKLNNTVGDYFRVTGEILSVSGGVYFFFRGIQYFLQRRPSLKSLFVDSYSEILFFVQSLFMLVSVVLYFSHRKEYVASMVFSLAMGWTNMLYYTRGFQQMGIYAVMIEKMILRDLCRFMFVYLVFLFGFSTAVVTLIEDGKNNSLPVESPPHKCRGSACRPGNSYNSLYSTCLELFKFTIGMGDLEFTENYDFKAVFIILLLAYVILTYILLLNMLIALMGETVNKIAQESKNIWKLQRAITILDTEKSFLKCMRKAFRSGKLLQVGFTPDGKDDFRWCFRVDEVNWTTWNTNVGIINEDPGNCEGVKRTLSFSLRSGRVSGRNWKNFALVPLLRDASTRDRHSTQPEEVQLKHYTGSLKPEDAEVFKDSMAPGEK
Summary of the method: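 Collagenase-defolliculated Xenopus oocytes (>1.5 mm) were injected with 5 ng cRNA and kept 2–5 days at 19°C in ND96. Two-electrode clamp used a nominally Ca²⁺-free bath (pH 7.4), holding −20 mV, a 20 ms step to −100 mV, then a 200 ms ramp to +100 mV each second, at 22°C.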

[2] = target: T2, human TRPA1 endogenously expressed in WI-38 fibroblasts (Homo sapiens, UniProt O75762); experiment: Fluo4 [Ca2+]i assay in WI-38 fibroblasts
T2 sequence (O75762 whole entry): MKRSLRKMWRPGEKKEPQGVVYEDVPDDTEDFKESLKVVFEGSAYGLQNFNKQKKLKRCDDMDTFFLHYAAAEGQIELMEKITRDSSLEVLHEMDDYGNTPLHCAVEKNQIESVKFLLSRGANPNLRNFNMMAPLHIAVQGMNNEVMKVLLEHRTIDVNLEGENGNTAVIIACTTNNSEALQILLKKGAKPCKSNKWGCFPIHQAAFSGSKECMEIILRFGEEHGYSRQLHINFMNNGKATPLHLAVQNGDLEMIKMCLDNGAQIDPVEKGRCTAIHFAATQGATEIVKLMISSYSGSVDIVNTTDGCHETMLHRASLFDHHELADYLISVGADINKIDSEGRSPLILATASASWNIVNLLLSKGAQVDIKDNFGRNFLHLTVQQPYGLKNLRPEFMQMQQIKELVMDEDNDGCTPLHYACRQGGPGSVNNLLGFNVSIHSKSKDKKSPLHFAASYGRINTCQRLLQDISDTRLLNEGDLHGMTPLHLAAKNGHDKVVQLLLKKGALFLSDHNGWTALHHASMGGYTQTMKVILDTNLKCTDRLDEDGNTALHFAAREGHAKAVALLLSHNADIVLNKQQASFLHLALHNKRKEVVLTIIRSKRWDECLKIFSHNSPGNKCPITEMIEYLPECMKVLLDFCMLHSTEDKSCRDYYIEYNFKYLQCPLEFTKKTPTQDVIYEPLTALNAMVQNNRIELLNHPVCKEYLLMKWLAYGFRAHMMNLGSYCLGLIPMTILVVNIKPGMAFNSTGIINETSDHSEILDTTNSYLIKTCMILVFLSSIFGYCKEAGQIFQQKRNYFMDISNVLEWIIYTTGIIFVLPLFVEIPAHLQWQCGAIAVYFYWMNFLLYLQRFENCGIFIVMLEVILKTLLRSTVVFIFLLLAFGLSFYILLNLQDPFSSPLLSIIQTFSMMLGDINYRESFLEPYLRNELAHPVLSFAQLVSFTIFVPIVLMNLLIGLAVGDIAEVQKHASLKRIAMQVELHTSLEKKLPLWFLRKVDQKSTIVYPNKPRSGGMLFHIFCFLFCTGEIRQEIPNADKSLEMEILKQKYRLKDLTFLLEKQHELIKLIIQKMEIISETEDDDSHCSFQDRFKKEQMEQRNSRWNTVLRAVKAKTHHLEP

human TRPA1 = human TRPA1 (Homo sapiens, UniProt O75762); experiment: Fluo4 [Ca2+]i assay in HEK-A1 cells
human TRPA1, sequence (O75762 whole entry): as above

[3] = target: T2, human TRPA1 endogenously expressed in WI-38 fibroblasts; experiment: Whole-cell recordings of WI-38 cells
Summary of the method: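 WI-38 cells grown in MEM with 10% heat-inactivated FBS and penicillin/streptomycin at 37°C, 5% CO₂. Cells were detached with 0.05% trypsin plus 0.53 mM EDTA in Ca²⁺/Mg²⁺-free HBSS for 5–10 min, held at 37°C, then settled on polyornithine-coated coverslips for 3–5 min before perfusion. Whole-cell voltage clamp was sampled at 5 kHz, with 100 ms ramps from −100 to +100 mV (holding −60 mV) applied every 0.5 s.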

murine TRPV1 [4] = target: T1, murine TRPV1; experiment: Fura2 Ca2+ imaging of HEK293 cells transiently expressing TRPV1
Summary of the method: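 Murine TRPV1 (pIRES2EGFP) was transiently expressed in HEK293 cells, which were seeded on polyornithine coverslips one day after transfection. After 16 hrs, cells were loaded with 2 µM Fura2-AM plus 0.05% Pluronic F-127 (60 min, 37°C). Transfected cells were identified by GFP (470 nm). Imaging used 340/380 nm excitation and 510 nm emission at 22°C. Capsaicin and test compound were perfused at final concentration. Maximal Fura2 ratio change reported, n = 3.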

murine TRPV3 = target: T3, murine TRPV3 (Mus musculus, UniProt Q8K424); experiment: Fluo4 [Ca2+]i assay in stable HEK293 TRPV3 cell line
T3 sequence (Q8K424 1-791): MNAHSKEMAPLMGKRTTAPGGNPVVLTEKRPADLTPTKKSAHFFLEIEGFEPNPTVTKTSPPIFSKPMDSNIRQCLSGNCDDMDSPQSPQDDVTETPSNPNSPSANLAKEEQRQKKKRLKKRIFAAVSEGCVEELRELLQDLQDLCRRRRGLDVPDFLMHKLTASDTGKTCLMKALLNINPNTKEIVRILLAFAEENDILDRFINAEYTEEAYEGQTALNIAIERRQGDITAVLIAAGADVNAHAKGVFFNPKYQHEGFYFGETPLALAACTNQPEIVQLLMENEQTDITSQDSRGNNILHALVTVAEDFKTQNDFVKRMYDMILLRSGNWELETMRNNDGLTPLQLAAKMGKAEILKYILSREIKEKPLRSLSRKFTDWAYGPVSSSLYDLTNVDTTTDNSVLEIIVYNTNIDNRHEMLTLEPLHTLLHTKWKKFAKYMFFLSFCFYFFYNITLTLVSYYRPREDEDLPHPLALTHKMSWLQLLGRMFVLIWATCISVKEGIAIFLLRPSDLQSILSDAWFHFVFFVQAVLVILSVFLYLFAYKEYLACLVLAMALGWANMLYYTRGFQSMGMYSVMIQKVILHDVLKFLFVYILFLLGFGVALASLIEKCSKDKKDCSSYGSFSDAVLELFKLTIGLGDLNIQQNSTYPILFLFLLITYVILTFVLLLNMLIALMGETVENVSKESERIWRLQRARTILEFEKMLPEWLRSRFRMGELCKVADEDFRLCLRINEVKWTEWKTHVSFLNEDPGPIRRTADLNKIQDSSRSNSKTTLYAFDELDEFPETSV
Summary of the method: (§1)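 Stable HEK293 lines expressing murine TRPV3 (clonal) or TRPM8 (polyclonal), selected with 400 µg/ml G418. Seeded at ~100,000 cells/well on polyornithine-treated wells and grown 14–18 hrs. Loaded with 2 µM Fluo4-AM plus 0.05% Pluronic F-127 in ECS (pH 7.4) for 60 min at 37°C, with 2 mM probenecid throughout. Test compound and channel agonist added robotically. Fluorescence read at ex 494/em 525 nm, 0.67 Hz, 20–25°C. Maximal fluorescence change reported, n = 3.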

murine TRPM8 = murine TRPM8 (Mus musculus, UniProt Q8R4D5); experiment: Fluo4 [Ca2+]i assay in stable HEK293 TRPM8 cell line
murine TRPM8, sequence (Q8R4D5 whole entry): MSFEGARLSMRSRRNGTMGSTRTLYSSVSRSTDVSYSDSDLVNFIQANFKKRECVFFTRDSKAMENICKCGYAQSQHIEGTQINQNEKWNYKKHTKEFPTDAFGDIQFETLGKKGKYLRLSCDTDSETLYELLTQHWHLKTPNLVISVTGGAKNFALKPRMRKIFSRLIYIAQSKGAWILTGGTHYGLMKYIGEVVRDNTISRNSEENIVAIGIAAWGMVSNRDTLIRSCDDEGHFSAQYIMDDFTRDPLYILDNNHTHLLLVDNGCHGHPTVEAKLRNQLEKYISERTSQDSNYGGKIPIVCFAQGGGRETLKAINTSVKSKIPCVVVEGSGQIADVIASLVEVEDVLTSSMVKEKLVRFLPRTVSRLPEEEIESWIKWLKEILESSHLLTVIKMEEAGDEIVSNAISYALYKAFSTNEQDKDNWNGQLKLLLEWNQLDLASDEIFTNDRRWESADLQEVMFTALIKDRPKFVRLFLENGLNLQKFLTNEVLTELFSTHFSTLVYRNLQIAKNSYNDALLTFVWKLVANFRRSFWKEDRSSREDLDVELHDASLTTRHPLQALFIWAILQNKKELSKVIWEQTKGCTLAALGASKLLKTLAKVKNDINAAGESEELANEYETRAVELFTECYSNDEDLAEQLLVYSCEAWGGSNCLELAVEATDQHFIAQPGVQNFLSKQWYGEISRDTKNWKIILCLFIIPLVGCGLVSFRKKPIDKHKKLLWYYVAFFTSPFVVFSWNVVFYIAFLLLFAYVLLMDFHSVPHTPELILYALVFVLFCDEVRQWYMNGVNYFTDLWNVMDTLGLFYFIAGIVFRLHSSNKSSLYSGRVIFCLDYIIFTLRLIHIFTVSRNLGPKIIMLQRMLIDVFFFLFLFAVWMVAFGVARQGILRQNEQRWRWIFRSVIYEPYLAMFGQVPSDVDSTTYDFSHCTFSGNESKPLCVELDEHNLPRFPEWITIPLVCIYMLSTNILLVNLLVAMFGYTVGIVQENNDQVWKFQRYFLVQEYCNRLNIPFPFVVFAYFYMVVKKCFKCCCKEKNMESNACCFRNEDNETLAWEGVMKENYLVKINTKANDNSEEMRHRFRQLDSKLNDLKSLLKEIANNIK
Summary of the method: as §1

HEK293 cells = experiment: Fluo4 [Ca2+]i assay in parental HEK293 cells; conditions: 300 µM
Summary of the method: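 Wild-type HEK293 cells in DMEM (4.5 mg/ml glucose, 10% heat-inactivated FBS, penicillin/streptomycin), plated on polyornithine-treated wells for 14–18 hrs. Loaded with Fluo4-AM (2 µM, 60 min, 37°C) in ECS with 2 mM probenecid, then washed. Test compound was given robotically at 300 µM final. Fluorescence was read on a plate reader at ex 494/em 525 nm, 0.67 Hz, 20–25°C.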

[5] = target: human TRPA1 Cys621Ser, Cys641Ser and Cys665Ser triple mutant (Homo sapiens, UniProt O75762, C621S/C641S/C665S); experiment: Currents of human TRPA1 triple cysteine mutant; conditions: HH, unpublished results
human TRPA1 Cys621Ser, Cys641Ser and Cys665Ser triple mutant, sequence (O75762 whole entry C621S/C641S/C665S): as the sequence (O75762 whole entry) above, with C621S, C641S, C665S counted along it

[6] = high concentrations of FFA (30 to 300 µM)

SMILES: O=C(O)c1ccccc1Nc1cccc(C(F)(F)F)c1 [FFA, flufenamic acid]
- threshold of activation (rat TRPA1): about 10 µM
- response to FFA and AITC together, % of that evoked by FFA alone (rat TRPA1; +100 mV): 300 ± 52%
- response to FFA and AITC together, % of that evoked by FFA alone (rat TRPA1; −100 mV): 350 ± 62%
- current stimulated by FFA and CA together, % of that evoked by FFA (rat TRPA1; +100 mV): 223 ± 25%
- current stimulated by FFA and CA together, % of that evoked by FFA (rat TRPA1; −100 mV): 234 ± 43%
- current with FFA at 14°C, % of that evoked by the same concentration at 22°C (rat TRPA1; +100 mV): 226 ± 86%
- current with FFA at 14°C, % of that evoked by the same concentration at 22°C (rat TRPA1; −100 mV): 315 ± 85%
- increase of FFA-activated current by raising bath Ca2+ to 10 mM (rat TRPA1; +100 mV): 240 ± 39%
- decrease of FFA-activated current amplitude in BAPTA-injected oocytes (rat TRPA1; +100 mV): ~ 44%
- decrease of FFA-activated current amplitude in BAPTA-injected oocytes (rat TRPA1; −100 mV): ~ 33%
- increase of FFA-activated current by raising bath Ca2+ to 10 mM (rat TRPA1; −100 mV): 309 ± 49%
- Hill co-efficient at +100 mV (rat TRPA1; +100 mV): 2.2 ± 0.2
- EC50 (rat TRPA1; EC50 for current activation at +100 mV, +100 mV): 78 ± 4 µM
- EC50 (rat TRPA1; EC50 for current activation at −100 mV, −100 mV): 147 ± 4 µM
- Hill co-efficient at −100 mV (rat TRPA1; −100 mV): 2.2 ± 0.1
- suppression of 2APB-activated current (murine TRPV1 [1]; +100 mV): 57%
- suppression of 2APB-activated current (murine TRPV1 [1]; −100 mV): 75%
- agonist effect on Fluo4 fluorescence ([Ca2+]i) in WI-38 cells ([2]; 300 µM): increased the Fluo4 fluorescence
- nH (Hill coefficient) ([2]; WI-38 cells): 1.3 ± 0.2
- EC50 (human TRPA1): 57 ± 5 µM
- nH (Hill coefficient) (human TRPA1; HEK-A1 cells): 1.6 ± 0.1
- Hill co-efficient at +100 mV ([3]; +100 mV): 1.7 ± 0.2
- EC50 ([3]; EC50 for FFA-evoked whole-cell currents at +100 mV, +100 mV): 44 ± 11 µM
- EC50 ([3]; EC50 for FFA-evoked whole-cell currents at −100 mV, −100 mV): 55 ± 4 µM
- Hill co-efficient at −100 mV ([3]; −100 mV): 2.4 ± 0.1
- increase in Fura2 ratio upon application (murine TRPV1 [4]; FFA from 3.7 to 100 µM): no significant increase
- effect on [Ca2+]i increase elicited by the channel's agonist (murine TRPV1 [4]; [6]): inhibited
- increase in Fluo4 fluorescence upon application (murine TRPV3; FFA from 3.7 to 100 µM): no significant increase
- effect on [Ca2+]i increase elicited by the channel's agonist (murine TRPV3; [6]): inhibited
- Fluo4 fluorescence change (murine TRPM8; 300 µM FFA): slow fluorescence increase
- increase in Fluo4 fluorescence upon application (murine TRPM8; FFA from 3.7 to 100 µM): no significant increase
- effect on [Ca2+]i increase elicited by the channel's agonist (murine TRPM8; [6]): inhibited
- effect on Fluo4 fluorescence in HEK293 cells (HEK293 cells): little effect
- concentration-response curve in triple cysteine mutant [5]: right-shifted

From PMC2828537 (Pflugers Archiv : European journal of physiology, 2009)
